Laboratory results taken from ChEMBL document CHEMBL4229344 (Eur J Med Chem, 2018).
Activity calls are given as the source filed them. The calls are words filed in the database; no cut-off is given here.

Columns and labels:
[1] = biological target: Platelet-derived growth factor receptor beta (Homo sapiens, UniProt P09619); test: Binding affinity to wild-type human partial length PDGFRbeta (V582 to Y1009 residues) expressed in bacterial expression system assessed as residual binding level at 1 uM by Kinomescan method relative to control
In short: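 KINOMEscan competition binding against a panel of 468 purified kinases/mutants, compound tested at 1 μM; readout is relative binding activity versus control.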

[2] = biological target: Epithelial discoidin domain-containing receptor 1 (Homo sapiens, UniProt Q08345); test: Binding affinity to wild-type human partial length DDR1 (R565 to V876 residues) expressed in bacterial expression system assessed as residual binding level at 1 uM by Kinomescan method relative to control
In short: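 Kinome-wide competition binding screen against a panel of 468 purified kinases/mutants, with the test compound at a single concentration of 1 μM. Read-out is the relative binding activity of each kinase in the presence of compound.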

[3] = biological target: Serine/threonine-protein kinase BRSK2 (Homo sapiens) (UniProt Q8IWQ3); test: Binding affinity to wild-type human full length BRSK2 (M1 to L674 residues) expressed in bacterial expression system assessed as residual binding level at 1 uM by Kinomescan method relative to control
In short: (§1)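 Single-concentration (1 μM) competition-binding screen run by KINOMEscan against a panel of 468 purified kinases and mutants. The read-out is the relative binding activity of the test compound to each kinase.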

[4] = biological target: Ribosomal protein S6 kinase alpha-3 (Homo sapiens) (UniProt P51812); test: Binding affinity to wild-type human partial length C-terminal RSK2 kinase domain 2 (V402 to S715 residues) expressed in mammalian expression system assessed as residual binding level at 1 uM by Kinomescan method relative to control
[5] = biological target: Serine/threonine-protein kinase SBK1 (Homo sapiens) (UniProt Q52WX2); test: Binding affinity to wild-type human partial length SBK1 (P23 to P348 residues) expressed in mammalian expression system assessed as residual binding level at 1 uM by Kinomescan method relative to control
[6] = biological target: Transient receptor potential cation channel subfamily M member 6 (Homo sapiens) (UniProt Q9BX84); test: Binding affinity to wild-type human partial length TRPM6 (Q1723 to I1998 residues) expressed in mammalian expression system assessed as residual binding level at 1 uM by Kinomescan method relative to control
[7] = biological target: Cyclin-dependent kinase 17 (Homo sapiens) (UniProt Q00537); test: Binding affinity to wild-type human full length PCTK2 (M1 to F523 residues) expressed in bacterial expression system assessed as residual binding level at 1 uM by Kinomescan method relative to control
In short: (§2)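 Single-concentration KINOMEscan (DiscoverX) binding screen at 1 μM against a panel of 468 purified kinases and mutants. The read-out is binding relative to control.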

[8] = system: Receptor-type tyrosine-protein kinase FLT3 (Homo sapiens), P36888 [UNDEFINED MUTATION]; test: Binding affinity to human partial length FLT3 ITD/F691L double mutant expressed in bacterial expression system assessed as residual binding level at 1 uM by Kinomescan method relative to control
In short: (§3)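 Kinome-wide single-concentration binding screen (KINOMEscan) at 1 μM against a panel of 468 purified kinases and mutants. Read-out is relative binding of each kinase compared with control. Selectivity across the panel was summarised as an S(10) score.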

[9] = biological target: Casein kinase II subunit alpha' (Homo sapiens) (UniProt P19784); test: Binding affinity to wild-type human full length CSNK2A2 (M1 to R350 residues) expressed in mammalian expression system assessed as residual binding level at 1 uM by Kinomescan method relative to control; in short: as §1
[10] = biological target: Calcium/calmodulin-dependent protein kinase type 1B (Homo sapiens) (UniProt Q6P2M8); test: Binding affinity to wild-type human partial length CAMK1B (W9 to A311 residues) expressed in mammalian expression system assessed as residual binding level at 1 uM by Kinomescan method relative to control
[11] = biological target: Epidermal growth factor receptor (Homo sapiens) (UniProt P00533); test: Binding affinity to human partial length EGFR S752-I759del mutant expressed in bacterial expression system assessed as residual binding level at 1 uM by Kinomescan method relative to control; in short: as §3
[12] = biological target: Tyrosine-protein kinase TXK (Homo sapiens) (UniProt P42681); test: Binding affinity to wild-type human partial length TXK (L238 to W527 residues) expressed in bacterial expression system assessed as residual binding level at 1 uM by Kinomescan method relative to control
[13] = biological target: MAP kinase-interacting serine/threonine-protein kinase 1 (Homo sapiens) (UniProt Q9BUB5); test: Binding affinity to wild-type human full length MKNK1 (M1 to L424 residues) expressed in mammalian expression system assessed as residual binding level at 1 uM by Kinomescan method relative to control; in short: as §2
[14] = biological target: Non-receptor tyrosine-protein kinase TNK1 (Homo sapiens) (UniProt Q13470); test: Binding affinity to wild-type human full length TNK1 (M1 to P661 residues) expressed in bacterial expression system assessed as residual binding level at 1 uM by Kinomescan method relative to control
In short: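 KINOMEscan competition binding against 468 purified kinases/mutants, test compound at 1 µM; residual binding relative to control.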

[15] = biological target: cAMP-dependent protein kinase catalytic subunit beta (Homo sapiens) (UniProt P22694); test: Binding affinity to wild-type human full length PKAC-beta (M1 to F351 residues) expressed in bacterial expression system assessed as residual binding level at 1 uM by Kinomescan method relative to control; in short: as §2
[16] = biological target: Serine/threonine-protein kinase WNK1 (Homo sapiens) (UniProt Q9H4A3); test: Binding affinity to wild-type human partial length WNK1 (Q194 to A490 residues) expressed in mammalian expression system assessed as residual binding level at 1 uM by Kinomescan method relative to control
[17] = biological target: Cyclin-dependent kinase 16 (Homo sapiens) (UniProt Q00536); test: Binding affinity to wild-type human partial length PCTK1 (G160 to A474 residues) expressed in mammalian expression system assessed as residual binding level at 1 uM by Kinomescan method relative to control
[18] = biological target: TGF-beta receptor type-2 (Homo sapiens) (UniProt P37173); test: Binding affinity to wild-type human partial length TGFBR2 (I218 to K567 residues) expressed in bacterial expression system assessed as residual binding level at 1 uM by Kinomescan method relative to control
[19] = biological target: Tyrosine-protein kinase ABL1 (Homo sapiens, UniProt P00519); test: Binding affinity to wild-type human non-phosphorylated ABL1 (S229 to K512 residues) expressed in mammalian expression system assessed as residual binding level at 1 uM by Kinomescan method relative to control; in short: as §2
[20] = biological target: Platelet-derived growth factor receptor alpha (Homo sapiens, UniProt P16234); test: Inhibition of PDGFRalpha autophosphorylation at Y1018 residue in human EOL-1 cells up to 300 nM after 2 hrs by Western blot analysis; format: cell-based
[21] = biological target: Serine/threonine-protein kinase ULK3 (Homo sapiens) (UniProt Q6PHR2); test: Binding affinity to wild-type human partial length ULK3 (M1 to Q290 residues) expressed in mammalian expression system assessed as residual binding level at 1 uM by Kinomescan method relative to control

Cc1ccc(NC(=O)c2ccc(CN(CCN(C)C)C(=O)c3cccnc3)cc2)cc1Nc1nccc(-c2cccnc2)n1
Activity [1]: 0.7%
Activity [2]: 3.9%
Activity [3]: 97%
Activity [4]: 100%
Activity [5]: 100%
Activity [6]: 100%
Activity [7]: 99%
Activity [8]: 100%
Activity [9]: 88%
Activity [10]: 90%
Activity [11]: 90%
Activity [12]: 100%
Activity [13]: 100%
Activity [14]: 87%
Activity [15]: 77%
Activity [16]: 85%
Activity [17]: 100%
Activity [18]: 100%
Activity [19]: 4.9%
inhibition [20]: Active
Activity [21]: 85%
